According to ChEMBL document CHEMBL2331184, “The synthesis and SAR of calcitonin gene-related peptide (CGRP) receptor antagonists derived from tyrosine surrogates. Part 2” (Bioorg Med Chem Lett, 2013):
Calls of active or inactive are those of the source. No cut-off for these calls is given here.

How the values were obtained:
[1] = target: Calcitonin gene-related peptide type 1 receptor (Homo sapiens) (UniProt Q16602); test: (§1) Antagonist activity at CGRP receptor in human SK-N-MC cells assessed as inhibition of […]-induced cAMP production; assay type: functional, cell-based
Chain of Calcitonin gene-related peptide type 1 receptor (Homo sapiens) (Q16602 whole entry): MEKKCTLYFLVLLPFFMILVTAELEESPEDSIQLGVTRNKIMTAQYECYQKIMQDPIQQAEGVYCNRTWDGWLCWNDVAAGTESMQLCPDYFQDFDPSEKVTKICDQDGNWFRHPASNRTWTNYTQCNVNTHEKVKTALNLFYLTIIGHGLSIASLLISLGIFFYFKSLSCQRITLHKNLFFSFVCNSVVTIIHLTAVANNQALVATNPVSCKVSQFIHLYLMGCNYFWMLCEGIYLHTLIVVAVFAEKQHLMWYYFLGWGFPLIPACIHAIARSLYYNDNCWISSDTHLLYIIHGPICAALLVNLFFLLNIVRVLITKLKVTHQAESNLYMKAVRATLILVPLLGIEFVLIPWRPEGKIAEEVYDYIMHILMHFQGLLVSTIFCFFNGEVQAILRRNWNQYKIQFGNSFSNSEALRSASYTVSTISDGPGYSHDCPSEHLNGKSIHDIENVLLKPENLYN
In short: (§2)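 Concentration-dependent inhibition of CGRP-stimulated cAMP production measured in SK-N-MC cells expressing the human CGRP receptor. Value reported as EC50.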

Cytochrome P450 3A4 [2] = target: T1, Cytochrome P450 3A4 (Homo sapiens, UniProt P08684); test: (§3) Inhibition of CYP3A4 (unknown origin) using 7-benzyloxy-4-trifluoromethylcoumarin as substrate; assay type: ADME
T1 sequence (P08684 whole entry): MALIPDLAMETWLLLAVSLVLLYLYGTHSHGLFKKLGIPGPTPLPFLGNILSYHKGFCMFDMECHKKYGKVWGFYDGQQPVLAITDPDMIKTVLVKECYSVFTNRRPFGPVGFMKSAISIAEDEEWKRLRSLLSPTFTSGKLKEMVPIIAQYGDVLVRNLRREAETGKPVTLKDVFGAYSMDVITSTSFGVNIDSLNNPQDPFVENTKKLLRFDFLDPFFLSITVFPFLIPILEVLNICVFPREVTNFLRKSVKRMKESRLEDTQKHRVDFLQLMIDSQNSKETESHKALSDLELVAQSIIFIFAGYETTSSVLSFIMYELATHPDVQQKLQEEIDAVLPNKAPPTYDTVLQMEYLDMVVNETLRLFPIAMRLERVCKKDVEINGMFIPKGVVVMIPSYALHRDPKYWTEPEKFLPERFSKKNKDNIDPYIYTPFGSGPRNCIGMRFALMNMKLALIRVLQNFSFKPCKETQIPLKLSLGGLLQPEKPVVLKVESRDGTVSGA

Cytochrome P450 3A4 [3] = target: T1, Cytochrome P450 3A4; test: Inhibition of CYP3A4 (unknown origin) using 7-benzyloxy-resorufin as substrate; assay type: ADME
[4] = target: T2, Calcitonin gene-related peptide type 1 receptor (Homo sapiens, UniProt O60894+Q16602); test: Binding affinity to CGRP receptor (unknown origin)
T2 sequence (Q16602 whole entry, one chain of several): as the sequence (Q16602 whole entry) above

[5] = Plasma concentration in marmoset at 0.03 g/kg, sc after 60 mins; assay type: ADME, organism-based, Callithrix jacchus; settings: 30 mg/kg
In short: (§4)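 Marmosets were anesthetized. Facial blood flow was raised by iv haCGRP (10 µg/kg) given at −30, 15, 60 and 105 min and read by laser Doppler flowmetry. The antagonist (racemate) was given SC at 0 min and compared with vehicle-treated animals, n = 5. Plasma levels were taken at 15, 60 and 105 min.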

[6] = Plasma concentration in marmoset at 0.03 g/kg, sc after 105 mins; assay type: ADME, organism-based, Callithrix jacchus; settings: 30 mg/kg; in short: as §4
[7] = Plasma concentration in marmoset at 0.03 g/kg, sc after 15 mins; assay type: ADME, organism-based, Callithrix jacchus; settings: 30 mg/kg; in short: as §4
Callithrix jacchus = test: Inhibition of CGRP-induced increases in marmoset facial blood flow at 0.03 g/kg, sc after 60 to 105 mins by doppler flowmetry; assay type: functional, organism-based; in short: as §4
[8] = target: T3, Nuclear receptor subfamily 1 group I member 2 (Homo sapiens, UniProt O75469); test: Activation of PXR (unknown origin)
T3 sequence (O75469 whole entry): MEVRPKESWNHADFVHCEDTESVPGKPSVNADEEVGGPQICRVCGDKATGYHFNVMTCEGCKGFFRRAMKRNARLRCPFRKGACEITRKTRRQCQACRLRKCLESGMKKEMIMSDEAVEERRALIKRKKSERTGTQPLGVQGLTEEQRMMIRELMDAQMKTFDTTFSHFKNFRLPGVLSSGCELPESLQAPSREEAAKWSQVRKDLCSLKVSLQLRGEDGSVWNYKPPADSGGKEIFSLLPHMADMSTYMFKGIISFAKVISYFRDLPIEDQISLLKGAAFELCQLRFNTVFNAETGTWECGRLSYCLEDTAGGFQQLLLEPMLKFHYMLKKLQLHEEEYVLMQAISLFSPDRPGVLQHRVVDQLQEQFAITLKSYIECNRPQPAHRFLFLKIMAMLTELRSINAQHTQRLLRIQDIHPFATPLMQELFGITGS

Salmonella typhimurium = test: Genotoxicity in Salmonella typhimurium by Ames test; assay type: toxicity, organism-based; settings: salmonella enterica subsp. enterica serovar typhimurium
[9] = Tmax in rabbit at 0.6 mg/kg administered intranasally; assay type: ADME, organism-based, Oryctolagus cuniculus; parameters: dose 0.6 mg/kg; settings: in vivo, inhaled or intranasal
In short: (§5)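 Rabbits were dosed intranasally with a spray of a 10 mg/mL aqueous solution of the HCl salt, at 0.6 mg/kg. […] Intranasal bioavailability was derived from these plasma levels.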

[10] = Bioavailability in rabbit at 0.6 mg/kg administered intranasally; assay type: ADME, organism-based, Oryctolagus cuniculus; settings: in vivo, inhaled or intranasal; in short: as §5
[11] = Aqueous solubility of the compound at pH 4.0 to 6.2; assay type: physicochemical; settings: aqueous solution
[12] = Reversal of CGRP-induced dilation on human intracranial arteries; assay type: functional, Artery
In short: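 Ex vivo human intracranial artery rings were mounted between two wire hooks on a force transducer to record tone. Rings were precontracted with 10 mM KCl and fully dilated with 1 nM haCGRP. Dilation was then reversed by cumulative half-log additions of antagonist.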

[13] = target: T2, Calcitonin gene-related peptide type 1 receptor; test: as §1; assay type: functional, cell-based; in short: as §2
CYP3A4 = CYP3A4 (Homo sapiens, UniProt P08684); test: as §3; assay type: ADME; settings: probe 7-benzyloxy-4-trifluoromethylcoumarin
Chain of CYP3A4 (P08684 whole entry): as the sequence (P08684 whole entry) above

inhibition [1] | IC50 (Cytochrome P450 3A4 [2]) [nM] | IC50 (Cytochrome P450 3A4 [3]) [nM] | Ki [4] [nM] | SMILES | also measured
Active | > 40000 | 7200 | 0.023 | O=C(N[C@H](Cc1cc(Br)c2[nH]c(=O)oc2c1)C(=O)N1CCC(N2CCCCC2)CC1)N1CCC(N2Cc3ccccc3NC2=O)CC1 | 
Active | > 40000 | 5000 | 0.28 | O=C(N[C@H](Cc1cc2oc(=O)[nH]c2cc1Cl)C(=O)N1CCC(N2CCCCC2)CC1)N1CCC(N2Cc3ccccc3NC2=O)CC1 | 
Active |  |  | 0.012 | Cc1cc(CC(NC(=O)N2CCC(N3Cc4ccccc4NC3=O)CC2)C(=O)N2CCC(N3CCCCC3)CC2)cc2cn[nH]c12 (racemic) | concentration at 1 h [5]: 13 nM; concentration at 1.75 h [6]: 11 nM; concentration at 0.25 h [7]: 4.7 nM; inhibition (Callithrix jacchus): Active
 | > 40000 | 7300 | 0.015 | Cc1cc(C[C@@H](NC(=O)N2CCC(N3Cc4ccccc4NC3=O)CC2)C(=O)N2CCC(N3CCCCC3)CC2)cc2[nH]nnc12 | 
Active |  | 370 | 0.22 | CC(C)c1cc(CC(NC(=O)N2CCC(N3Cc4ccccc4NC3=O)CC2)C(=O)N2CCC(N3CCCCC3)CC2)cc2cn[nH]c12 (racemic) | 
Active |  |  |  | Cc1cc(C[C@@H](NC(=O)N2CCC(N3Cc4ccccc4NC3=O)CC2)C(=O)N2CCC(N3CCCCC3)CC2)cc2nn[nH]c12 | 
Active |  |  | 0.14 | O=C(N[C@H](Cc1cc2oc(=O)[nH]c2cc1Br)C(=O)N1CCC(N2CCCCC2)CC1)N1CCC(N2Cc3ccccc3NC2=O)CC1 | 
 |  |  |  | Cc1cc(C[C@@H](NC(=O)N2CCC(N3Cc4ccccc4NC3=O)CC2)C(=O)N2CCC(N3CCCCC3)CC2)cc2cn[nH]c12.Cl | Activity [8]: Not Active; Activity (Salmonella typhimurium): Non-toxic; Tmax [9]: 10 min; bioavailability [10]: 42%; solubility [11]: 13 mg/mL
Active | 25000 | 450 | 0.005 | CCc1cc(CC(NC(=O)N2CCC(N3Cc4ccccc4NC3=O)CC2)C(=O)N2CCC(N3CCCCC3)CC2)cc2cn[nH]c12 (racemic) | 
Active | > 40000 | 17000 | 0.039 | O=C(N[C@H](Cc1cc(Cl)c2[nH]c(=O)oc2c1)C(=O)N1CCC(N2CCCCC2)CC1)N1CCC(N2Cc3ccccc3NC2=O)CC1 | 
 |  |  | 0.0073 | Cc1cc(C[C@@H](NC(=O)N2CCC(N3Cc4ccccc4NC3=O)CC2)C(=O)N2CCC(N3CCCCC3)CC2)cc2cn[nH]c12 [listing 1 of 2 here] | EC50 [12]: 0.05 nM; EC50 [13]: 0.017 nM
Active | 3500 | 1600 | 0.032 | Cc1cc(C[C@@H](NC(=O)N2CCC(N3Cc4ccccc4NC3=O)CC2)C(=O)N2CCC(N3CCCCC3)CC2)c(Cl)c2cn[nH]c12 | 
Active | 13000 | 180 | 0.011 | O=C(NC(Cc1cc(Cl)c2[nH]ncc2c1)C(=O)N1CCC(N2CCCCC2)CC1)N1CCC(N2Cc3ccccc3NC2=O)CC1 (racemic) | 
Active | 32000 | 5500 | 0.055 | O=C(N[C@H](Cc1cc(I)c2[nH]c(=O)oc2c1)C(=O)N1CCC(N2CCCCC2)CC1)N1CCC(N2Cc3ccccc3NC2=O)CC1 | 
Active |  |  |  | O=C(N[C@H](Cc1ccc2[nH]ncc2c1)C(=O)N1CCC(N2CCCCC2)CC1)N1CCC(N2Cc3ccccc3NC2=O)CC1 | EC50 [12]: 1.2 nM; IC50 (CYP3A4): > 40000 nM
Active |  |  | 27 | Cc1cc(C[C@H](NC(=O)N2CCC(N3Cc4ccccc4NC3=O)CC2)C(=O)N2CCC(N3CCCCC3)CC2)cc2cn[nH]c12 | 
Active | > 40000 | 6900 | 0.048 | CCc1cc(CC(NC(=O)N2CCC(N3Cc4ccccc4NC3=O)CC2)C(=O)N2CCC(N3CCCCC3)CC2)cc2c(C)n[nH]c12 (racemic) | 
Active |  |  |  | Cc1cc(C[C@@H](NC(=O)N2CCC(N3Cc4ccccc4NC3=O)CC2)C(=O)N2CCC(N3CCCCC3)CC2)cc2cn[nH]c12 [listing 2 of 2 here] | 
Active |  |  | 11 | N#Cc1cc(C[C@@H](NC(=O)N2CCC(N3Cc4ccccc4NC3=O)CC2)C(=O)N2CCC(N3CCCCC3)CC2)cc2oc(=O)[nH]c12 | 
